In brackets after ≈: the same amount, converted by molar mass. Activity calls are given as the source filed them. No cut-off for these calls is given here.
Columns and labels:
[1] = test system: Candida albicans; test: Antifungal activity against Candida albicans 1 at 60 ug/disc after 24 hrs by disc diffusion method; format: functional; settings: read-out: IZ
Method in brief: (§1)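 Yeast suspensions (C. albicans strains 1, 2) and mycelial suspensions (F. oxysporum strains 1, 2; Mucor sp.) spread on YPG (0.3% yeast extract, 0.5% peptone, 1% glucose) or PDA agar. Compound applied on filter-paper discs at the stated amount; 28 °C, 24 h. Read-out is inhibition zone diameter. Controls: 50% v/v DMSO vehicle, cycloheximide, amphotericin B.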

[2] = test system: Candida albicans; test: Antifungal activity against Candida albicans 1 at 40 ug/disc after 24 hrs by disc diffusion method; format: functional; settings: read-out: IZ; method in brief: as §1
[3] = test system: Candida albicans; test: Antifungal activity against Candida albicans 1 at 100 ug/disc after 24 hrs by disc diffusion method; format: functional; settings: read-out: IZ; method in brief: as §1
[4] = test system: Candida albicans; test: Antifungal activity against Candida albicans 2 at 40 ug/disc after 24 hrs by disc diffusion method; format: functional; settings: read-out: IZ; method in brief: as §1
[5] = test system: Candida albicans; test: Antifungal activity against Candida albicans 2 at 60 ug/disc after 24 hrs by disc diffusion method; format: functional; settings: read-out: IZ; method in brief: as §1
[6] = test system: Candida albicans; test: Antifungal activity against Candida albicans 2 at 100 ug/disc after 24 hrs by disc diffusion method; format: functional; settings: read-out: IZ; method in brief: as §1
[7] = test system: Fusarium oxysporum; test: Antifungal activity against Fusarium oxysporum 1 at 40 ug/disc after 24 hrs by disc diffusion method; format: functional; settings: read-out: IZ; method in brief: as §1
[8] = test system: Fusarium oxysporum; test: Antifungal activity against Fusarium oxysporum 1 at 60 ug/disc after 24 hrs by disc diffusion method; format: functional; settings: read-out: IZ; method in brief: as §1
[9] = test system: Fusarium oxysporum; test: Antifungal activity against Fusarium oxysporum 1 at 100 ug/disc after 24 hrs by disc diffusion method; format: functional; settings: read-out: IZ; method in brief: as §1
[10] = test system: Fusarium oxysporum; test: Antifungal activity against Fusarium oxysporum 2 at 40 ug/disc after 24 hrs by disc diffusion method; format: functional; settings: read-out: IZ; method in brief: as §1
[11] = test system: Fusarium oxysporum; test: Antifungal activity against Fusarium oxysporum 2 at 60 ug/disc after 24 hrs by disc diffusion method; format: functional; settings: read-out: IZ; method in brief: as §1
[12] = test system: Fusarium oxysporum; test: Antifungal activity against Fusarium oxysporum 2 at 100 ug/disc after 24 hrs by disc diffusion method; format: functional; settings: read-out: IZ; method in brief: as §1
[13] = test system: Mucor; test: Antifungal activity against Mucor at 40 ug/disc after 24 hrs by disc diffusion method; format: functional; settings: for zone of inhibition at 40 µg/disc: read-out: IZ; method in brief: as §1
[14] = test system: Mucor; test: Antifungal activity against Mucor at 60 ug/disc after 24 hrs by disc diffusion method; format: functional; settings: read-out: IZ; method in brief: as §1
[15] = test system: Mucor; test: Antifungal activity against Mucor at 100 ug/disc after 24 hrs by disc diffusion method; format: functional; settings: read-out: IZ; method in brief: as §1
[16] = test system: Candida albicans; test: Antifungal activity against Candida albicans 1 after 24 hrs by disc diffusion method; format: functional
Method in brief: (§2)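 Disc diffusion on Candida albicans strains 1 and 2 (yeast suspension), Fusarium oxysporum strains 1 and 2 and Mucor sp. (mycelial suspension), spread on YPG or PDA agar. Compound at graded amounts per filter-paper disc, 28 °C for 24 h. MIC taken as the lowest amount giving a 2 mm inhibition zone. Controls: 50% v/v DMSO vehicle, cycloheximide, amphotericin B.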

[17] = test system: Candida albicans; test: Antifungal activity against Candida albicans 2 after 24 hrs by disc diffusion method; format: functional; method in brief: as §2
[18] = test system: Fusarium oxysporum; test: Antifungal activity against Fusarium oxysporum 1 after 24 hrs by disc diffusion method; format: functional; method in brief: as §2
[19] = test system: Fusarium oxysporum; test: Antifungal activity against Fusarium oxysporum 2 after 24 hrs by disc diffusion method; format: functional; method in brief: as §2
[20] = test system: Mucor; test: Antifungal activity against Mucor at after 24 hrs by disc diffusion method; format: functional; method in brief: as §2
[21] = test system: Benjaminiella poitrasii; test: Inhibition of Benjaminiella poitrasii chitin synthase at 4 ug/mL
Method in brief: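 Chitin synthase from Benjaminiella poitrasii measured with and without compound at 4 µg/ml, using a non-radioactive chitin synthase assay. Nikkomycin Z used as reference.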

[22] = test system: MCF7; test: Antiproliferative activity against human MCF7 cells assessed as cell viability by MTT assay; format: functional, cell-based
Method in brief: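 MCF-7 cells in MEM with 10% FBS, 37 °C, 5% CO2, seeded 10,000/well, adhered 24 h. Treated 48 h at 0, 1, 10, 100, 1000 or 2000 µg/ml (DMSO stock diluted in medium), then 24 h recovery. MTT 4 h, 2-propanol solubilisation, A570 against 630 nm. DMSO carrier set as 100% growth; IC50 taken from the dose curve; triplicates.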

[23] = test system: Hep 3B2; test: Antiproliferative activity against human Hep3B cells upto 400 ug/mL assessed as cell viability by MTT assay; format: functional, cell-based
Method in brief: (§3)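 Hep3B or MCF-7 cells in MEM with 10% heat-inactivated FBS at 37 °C, 5% CO2, seeded 10,000/well and left to adhere 24 h. Exposed 48 h to compound diluted from 4 mg/ml DMSO stock, then 24 h in fresh medium. MTT (1 mg/ml, 4 h), formazan dissolved in 2-propanol, read at 570 nm (630 nm reference). DMSO-only wells set as 100% growth; triplicates.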

[24] = test system: MCF7; test: Antiproliferative activity against human MCF7 cells at 1 mg/mL assessed as cell viability by MTT assay; format: functional, cell-based; method in brief: as §3
[25] = test system: Hep 3B2; test: Antiproliferative activity against human Hep3B cells at 1 mg/mL assessed as cell viability by MTT assay; format: functional, cell-based; method in brief: as §3
[26] = test system: Benjaminiella poitrasii; test: Inhibition of yeast hypha transition at 20 ug/mL after 4 hrs
[27] = test system: Benjaminiella poitrasii; test: Inhibition of yeast hypha transition at 4 ug/mL after 4 hrs

## CC(=O)Nc1nc2c(c(-c3cccc(N4C(=O)C=CC4=O)c3)c1C#N)C(=O)CCC2
[1]
  zone of inhibition at 60 µg/disc: 2 mm
[2]
  zone of inhibition at 40 µg/disc: 2 mm
[3]
  zone of inhibition at 100 µg/disc: 7 mm
[4]
  zone of inhibition at 40 µg/disc: 2 mm
[5]
  zone of inhibition at 60 µg/disc: 2 mm
[6]
  zone of inhibition at 100 µg/disc: 7 mm
[7]
  zone of inhibition at 40 µg/disc: 2 mm
[8]
  zone of inhibition at 60 µg/disc: 2 mm
[9]
  zone of inhibition at 100 µg/disc: 6 mm
[10]
  zone of inhibition at 40 µg/disc: 2 mm
[11]
  zone of inhibition at 60 µg/disc: 2 mm
[12]
  zone of inhibition at 100 µg/disc: 6 mm
[13]
  zone of inhibition at 40 µg/disc: 8 mm
[14]
  zone of inhibition at 60 µg/disc: 9 mm
[15]
  zone of inhibition at 100 µg/disc: 11 mm
[16]
  MIC: 40 µg/disc
[17]
  MIC: 40 µg/disc
[18]
  MIC: 40 µg/disc
[19]
  MIC: 40 µg/disc
[20]
  MIC: 40 µg/disc
[21]
  inhibition: 91%
[22]
  IC50: 50 µg/mL (≈ 125 µM)
[23]
  Activity: Non-toxic
[24]
  Activity: Toxic
[25]
  Activity: Toxic
[26]
  inhibition at 20 µg/mL: 95%

## N#Cc1c(N)nc2c(c1-c1cccc([N+](=O)[O-])c1)C(=O)CCC2
[1]
  zone of inhibition at 60 µg/disc: 4 mm
[2]
  zone of inhibition at 40 µg/disc: 3 mm
[3]
  zone of inhibition at 100 µg/disc: 7 mm
[4]
  zone of inhibition at 40 µg/disc: 3 mm
[5]
  zone of inhibition at 60 µg/disc: 4 mm
[6]
  zone of inhibition at 100 µg/disc: 7 mm
[7]
  zone of inhibition at 40 µg/disc: 3 mm
[8]
  zone of inhibition at 60 µg/disc: 4 mm
[9]
  zone of inhibition at 100 µg/disc: 7 mm
[10]
  zone of inhibition at 40 µg/disc: 3 mm
[11]
  zone of inhibition at 60 µg/disc: 4 mm
[12]
  zone of inhibition at 100 µg/disc: 7 mm
[13]
  Activity: inactive
[14]
  zone of inhibition at 60 µg/disc: 9 mm
[15]
  zone of inhibition at 100 µg/disc: 15 mm
[16]
  MIC: 40 µg/disc
[17]
  MIC: 40 µg/disc
[18]
  MIC: 20 µg/disc
[19]
  MIC: 20 µg/disc
[20]
  MIC: 60 µg/disc
[21]
  inhibition: 81%
[22]
  IC50: 293 µg/mL (≈ 952 µM)
[23]
  Activity: Non-toxic
[24]
  Activity: Toxic
[25]
  Activity: Toxic
[26]
  inhibition at 20 µg/mL: 85%

## C[C@@H]([C@H](N)C(=O)N[C@H](C(=O)O)[C@H]1O[C@@H](n2ccc(=O)[nH]c2=O)[C@H](O)[C@@H]1O)[C@H](O)c1ccc(O)cn1 [NIKKOMYCIN]
[21]
  inhibition: > 90%
[27]
  inhibition at 4 µg/mL: > 90%

## C[C@@H]1[C@H](O)[C@@H](C)/C=C/C=C/C=C/C=C/C=C/C=C/C=C/[C@H](O[C@@H]2O[C@H](C)[C@@H](O)[C@H](N)[C@@H]2O)C[C@@H]2O[C@](O)(C[C@@H](O)C[C@@H](O)[C@H](O)CC[C@@H](O)C[C@@H](O)CC(=O)O[C@H]1C)C[C@H](O)[C@H]2C(=O)O [AMPHOTERICIN B]
[1]
  zone of inhibition at 60 µg/disc: 7 mm
[2]
  zone of inhibition at 40 µg/disc: 4 mm
[3]
  zone of inhibition at 100 µg/disc: 12 mm
[4]
  zone of inhibition at 40 µg/disc: 4 mm
[5]
  zone of inhibition at 60 µg/disc: 7 mm
[6]
  zone of inhibition at 100 µg/disc: 12 mm
[7]
  zone of inhibition at 40 µg/disc: 2 mm
[8]
  zone of inhibition at 60 µg/disc: 6 mm
[9]
  zone of inhibition at 100 µg/disc: 9 mm
[10]
  zone of inhibition at 40 µg/disc: 3 mm
[11]
  zone of inhibition at 60 µg/disc: 6 mm
[12]
  zone of inhibition at 100 µg/disc: 9 mm
[13]
  zone of inhibition at 40 µg/disc: 5 mm
[14]
  zone of inhibition at 60 µg/disc: 7 mm
[15]
  zone of inhibition at 100 µg/disc: 10 mm
[16]
  MIC: 40 µg/disc
[17]
  MIC: 40 µg/disc
[18]
  MIC: 40 µg/disc
[19]
  MIC: 40 µg/disc
[20]
  MIC: 40 µg/disc
[22]
  IC50: 60 µg/mL (≈ 64.9 µM)
[23]
  Activity: Non-toxic
[24]
  Activity: Toxic
[25]
  Activity: Toxic

Source: ChEMBL document CHEMBL1137451, “Synthesis and evaluation of antifungal properties of a series of the novel 2-amino-5-oxo-4-phenyl-5,6,7,8-tetrahydroquinoline-3-carbonitrile and its analogues” (Bioorg Med Chem, 2007)
